Relative velocity and Km data for 13 compounds are collected here from ChEMBL document CHEMBL1123591, “Synthetic analogues of tetrahydrobiopterin with cofactor activity for aromatic amino acid hydroxylases” (1987).

Assay [1] concerns the target T1, Phenylalanine-4-hydroxylase (Rattus norvegicus) (UniProt P04176).
T1 sequence (whole entry): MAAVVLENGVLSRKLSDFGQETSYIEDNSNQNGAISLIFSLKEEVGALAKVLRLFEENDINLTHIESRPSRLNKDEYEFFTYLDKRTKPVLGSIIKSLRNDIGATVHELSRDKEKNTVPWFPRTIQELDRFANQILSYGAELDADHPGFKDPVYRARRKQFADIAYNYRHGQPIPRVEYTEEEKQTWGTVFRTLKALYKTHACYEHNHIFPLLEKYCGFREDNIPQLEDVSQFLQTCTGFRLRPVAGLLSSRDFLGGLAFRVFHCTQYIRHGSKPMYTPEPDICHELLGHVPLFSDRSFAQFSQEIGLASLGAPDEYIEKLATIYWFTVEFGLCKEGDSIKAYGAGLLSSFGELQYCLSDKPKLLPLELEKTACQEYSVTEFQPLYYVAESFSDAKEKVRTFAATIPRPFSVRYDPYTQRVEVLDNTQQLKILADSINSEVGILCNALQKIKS
Put plainly: Tested in isolated enzyme assay for its cofactor activity against phenylalanine hydroxylase (isolated from rat liver) expressed as relative velocity. Put shortly:
(§1)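 Phenylalanine hydroxylase was isolated from rat liver and purified on phenyl-Sepharose. Tyrosine formed was quantified by liquid chromatography with fluorescence detection, and velocities were expressed relative to tetrahydrobiopterin.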

The target in assay [2] is T2, Tyrosine 3-monooxygenase (Bos taurus) (UniProt P17289).
T2 sequence (whole entry): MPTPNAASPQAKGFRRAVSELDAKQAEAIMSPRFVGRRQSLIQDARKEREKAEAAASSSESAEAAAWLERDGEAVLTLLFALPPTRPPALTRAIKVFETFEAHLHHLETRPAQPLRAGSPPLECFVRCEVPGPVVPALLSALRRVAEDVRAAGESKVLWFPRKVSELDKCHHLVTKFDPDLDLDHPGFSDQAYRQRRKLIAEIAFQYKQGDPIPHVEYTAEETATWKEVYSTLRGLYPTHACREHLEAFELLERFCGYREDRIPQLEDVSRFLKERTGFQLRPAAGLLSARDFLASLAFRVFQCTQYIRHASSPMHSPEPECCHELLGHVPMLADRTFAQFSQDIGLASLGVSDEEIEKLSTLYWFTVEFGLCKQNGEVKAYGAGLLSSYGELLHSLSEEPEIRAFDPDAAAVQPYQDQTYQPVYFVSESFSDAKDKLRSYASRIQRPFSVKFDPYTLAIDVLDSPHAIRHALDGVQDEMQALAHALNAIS
Kind of assay: Cofactor activity in bovine adrenal medulla tyrosine hydroxylase assay as relative velocity. The method, boiled down:
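Tyrosine hydroxylase was purified from bovine adrenal medulla by partial trypsin digestion, giving a model of the high-affinity form, then ammonium sulfate fractionation. Activity was measured as release of ³H₂O from L-(3,5-³H)tyrosine, with velocities expressed relative to tetrahydrobiopterin.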

The subject of assay [3] is dihydropteridine reductase. Kind of assay: Tested in isolated enzyme assay for its cofactor activity against dihydropteridine reductase expressed as Michaelis-Menten constant.
Assay [4] concerns the target T1, Phenylalanine-4-hydroxylase (Rattus norvegicus). Kind of assay: Tested in isolated enzyme assay for its cofactor activity against phenylalanine hydroxylase (iisolated from rat liver) expressed as relative velocity. The method, boiled down: as §1
In assay [5] the target is T3, Tryptophan 5-hydroxylase 1 (Rattus norvegicus) (UniProt P09810).
T3 sequence (whole entry): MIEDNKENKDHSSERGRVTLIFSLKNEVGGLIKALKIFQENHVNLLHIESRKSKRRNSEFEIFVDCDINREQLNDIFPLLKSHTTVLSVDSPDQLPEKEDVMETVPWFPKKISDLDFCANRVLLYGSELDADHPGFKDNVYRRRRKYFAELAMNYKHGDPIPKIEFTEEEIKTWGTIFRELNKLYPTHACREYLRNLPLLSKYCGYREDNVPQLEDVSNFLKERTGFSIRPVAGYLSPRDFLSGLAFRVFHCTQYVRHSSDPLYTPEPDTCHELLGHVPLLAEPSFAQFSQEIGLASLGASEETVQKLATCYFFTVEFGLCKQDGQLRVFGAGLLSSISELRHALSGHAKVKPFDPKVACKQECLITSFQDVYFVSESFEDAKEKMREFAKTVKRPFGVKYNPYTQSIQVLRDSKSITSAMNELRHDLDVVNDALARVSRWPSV
Kind of assay: Tested in isolated enzyme assay for its cofactor activity against tryptophan hydroxylase (isolated from rat brain stem) expressed as relative velocity. Put shortly:
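The tryptophan hydroxylase source was a desalted 40000g supernatant of rat brain stem, with velocities expressed relative to tetrahydrobiopterin.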

In assay [6] the test system is dihydropteridine reductase. Put plainly: Tested in isolated enzyme assay for its cofactor activity against dihydropteridine reductase expressed as Michaelis-Menten constant (calculated in the presence of platinum catalyst).

As to `COCCOCC1CNc2nc(N)nc(O)c2N1` (configuration not stated), the results for the Relative velocity in assay [1] and in assay [2] were 36% and 131%, respectively.

As for `CC(C)(C)OCC1CNc2nc(N)nc(O)c2N1` (configuration not stated), the Relative velocity in assay [1] worked out at 4%; in assay [2], 130%. Besides, in assay [3], the Km worked out at 5 µM.

`COCC1CNc2nc(N)nc(O)c2N1` (configuration not stated): the Relative velocity amounted to 138% in assay [4], 65% in assay [5] and 126% in assay [2]. For the same compound, the Km in assay [3] was found to be 9 µM.

Regarding `CC(C)OCC1CNc2nc(N)nc(O)c2N1` (configuration not stated), the Relative velocity in assay [1] was 15%; in assay [5] it was 44%; in assay [2], 137%. The Km in assay [3] was 4 µM.

`CCCCOCC1CNc2nc(N)nc(O)c2N1` (configuration not stated): the Relative velocity was determined as 22% in assay [1], 52% in assay [5] and 135% in assay [2]. Moreover, in assay [3], the Km was found to be 3 µM.

With `CC(O)C(O)C1CNc2nc(N)nc(O)c2N1` (configuration not stated), the Relative velocity in assay [4], in assay [5] and in assay [2] was 100% throughout. Further, the Km in assay [3] was 2 µM.

`CCCCCCCCOCC1CNc2nc(N)nc(O)c2N1` (configuration not stated): the Relative velocity was 3% in assay [1], 32% in assay [5] and 48% in assay [2].

As for `CC1(C)CNc2nc(N)nc(O)c2N1`, the values for the Relative velocity in assay [1], in assay [5] and in assay [2] were 39%, 40% and 119%, respectively. Moreover, the Michaelis-Menten constant (Km) in assay [6] is 260 µM.

In the case of `CCCOCC1CNc2nc(N)nc(O)c2N1` (configuration not stated), the Relative velocity in assay [1] came to 32%; in assay [5] it was 54%; in assay [2] it was 92%. Besides, in assay [3], the Km amounted to 2 µM.

Turning to `CCOCC1CNc2nc(N)nc(O)c2N1` (configuration not stated), the results for the Relative velocity in assay [4], in assay [5] and in assay [2] were 155%, 85% and 154%, respectively. In addition, the Km in assay [3] is 6 µM.

With `CC(C)COCC1CNc2nc(N)nc(O)c2N1` (configuration not stated), the Relative velocity in assay [2] stood at 110%.

Take `CC1CNc2nc(N)[nH]c(=O)c2N1` (configuration not stated): the Relative velocity was 238% in assay [4], 154% in assay [5] and 154% in assay [2]. The Km in assay [3] was determined as 13 µM.

For `CCCCCOCC1CNc2nc(N)nc(O)c2N1` (configuration not stated), the Relative velocity in assay [2] is 85%.
